This is a sample that favours compounds with a hit; in the whole collection about 1.1% have one here.
Diaph act CS – diaphorase activation or chemical reduction counter-screen; Diaphorase/resazurin coupled assay, resorufin fluorescence, 16 min; stronger effect = higher value; 1 = vehicle wells, 0 = NADH-free wells; activation factor at 20 µM; actives 0.005% (n = 190,000);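 active means diaphorase activity raised at least twofold by the compound at 20 µM; inactive means activation factor below 2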
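System – purified diaphorase enzyme from Clostridium kluyveri · Input – enzyme 0.07 U/mL final · Also added – final NADH 0.114 mM, resazurin 0.1 mM · Measured by – fluorescence of resorufin, 544 nm excitation, 590 nm emission · Timing – 16 min enzyme reaction, ambient temperature · Measure – resorufin increase flagging diaphorase activators or reducers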
Diaph inh CS – counter-screen for diaphorase-based assays: diaphorase inhibitors and chemical oxidizers. diaphorase resazurin-to-resorufin fluorescence, NADH, 16 min; bacterial (C. kluyveri) enzyme, not human. inhibition, % at 20 µM. actives 0.69% (n = 190,000);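 active means primary screen inhibition at 20 µM above a set limit, cut at about 50% in these data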;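 further: plate controls were DMSO with full reaction for no effect and wells lacking NADH for full effect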
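Assay system: diaphorase enzyme from Clostridium kluyveri. Quantity: enzyme working solution with 0.14 U/mL diaphorase. Schedule: reaction incubation of 16 min at room temperature. Technique: resorufin fluorescence, excitation 544 nm, emission 590 nm. Controls: No-NADH positive control and DMSO neutral control.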
PMI activator – increases human mannose-6-phosphate isomerase activity. P34949. activation factor at 20 µM. AID 1214. actives 0.005% (n = 190,000). purified human PMI, coupled resazurin fluorescence, 20 min; stronger effect = higher value; 1 = vehicle control, 0 substrate-free wells;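 active means activation factor of 2 or more at 20 µM, relative to plate controls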
Target sequence (P34949 whole entry, looked up): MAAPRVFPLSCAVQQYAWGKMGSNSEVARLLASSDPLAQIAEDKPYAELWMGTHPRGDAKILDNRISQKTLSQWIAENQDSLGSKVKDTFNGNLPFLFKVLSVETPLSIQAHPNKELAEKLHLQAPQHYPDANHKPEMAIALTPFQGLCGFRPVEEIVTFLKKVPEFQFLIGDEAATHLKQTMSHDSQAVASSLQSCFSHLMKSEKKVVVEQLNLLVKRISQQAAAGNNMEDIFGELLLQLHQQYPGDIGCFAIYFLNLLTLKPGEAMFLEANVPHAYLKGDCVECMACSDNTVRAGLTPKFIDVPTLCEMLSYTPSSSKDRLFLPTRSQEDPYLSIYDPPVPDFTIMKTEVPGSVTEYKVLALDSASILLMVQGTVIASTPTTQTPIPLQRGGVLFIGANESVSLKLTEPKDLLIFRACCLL
G6PDH CS – counter-screen for G6PDH assay hits: L. mesenteroides G6PDH inhibition; Purified L. mesenteroides G6PDH, diaphorase/resazurin coupled fluorescence, 45 min; inhibition, % at 5 µM; actives 0.12% (n = 200,000); AID 1020; in the data active means inhibition above about 50%
PMI act satM6P – activators of human phosphomannose isomerase at near-saturating mannose 6-phosphate; activation factor at 20 µM; P34949; coupled PMI enzyme assay, resazurin fluorescence, 20 min; stronger effect = higher value; 1 = untreated enzyme, 0 = substrate-free blank; actives 0.34% (n = 190,000);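 active means activation factor of 2 or more at 20 µM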
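Material: human phosphomannose isomerase with PGI, G6PDH, diaphorase coupling enzymes. Quantity: 15 ng/mL PMI. Medium: HEPES pH 7.4 buffer with MgCl2 and Tween-20. Reagent: Near-saturating mannose-6-phosphate, 1.0 mM. Compound: 20 µM single dose. Times: enzyme reaction with compound 20 min at room temperature. Detection: resorufin fluorescence at Ex 544/Em 590 nm.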
* marks the source's active call; other numbers are inactive results.

SMILES	Diaph act CS	Diaph inh CS	PMI activator	G6PDH CS	PMI act satM6P
N=C1/C(=C/c2ccc(-c3cccc(C(=O)O)c3)o2)C(=O)N=C2SC=C(c3ccccc3)N12	0.5	54*	0.9	2	0.7
CC(C)C(=O)NC(=S)/C=C1/N(C)c2ccccc2C1(C)C	1	-3	0.5	6	1
COCCCNC(=O)c1ccc(N2CCCC2)c(NS(=O)(=O)c2ccc(C)cc2)c1	1	3	1.3	5	2.2*
CCOC(=O)c1ccc2c(c1)C1C=CCC1C(C(=O)O)N2 (centres undefined)	0.4	62*	1.2	0	1.7
CC(=O)c1c(N2CCCC2)nc(=S)n(-c2ccccc2)c1C	0.5	54*	1.1	-5	1.1
CC(C)Cc1nc(S(=O)(=O)c2ccc(Cl)cc2)c(N2CCOCC2)o1	0.9	10	1.1	-5	1.2
c1ccc(Cc2nnc(N3CCOCC3)c3ccccc23)cc1	1	2	1	56*	1
CC(C)C(=O)N1CCc2cc(-c3csc(N)n3)ccc21	0.9	12	1.7	-2	2.1*
CCOC(=O)c1c(/N=C/C2=C(O)CC(C)(C)CC2=O)sc(C(C)=O)c1C	0.8	16	1.2	-4	1
Cn1cc(Br)c(C(=O)NNC(=O)Nc2ccccc2C(F)(F)F)n1	0.9	13	0.9	9	0.9
CC(=O)Nc1ccc(NC(=O)Cn2c(=O)n(-c3ccc(C)cc3)c(=O)c3oc4ccccc4c32)cc1	0.8	20	0.9	-5	0.9
CCCCNC(=O)Cn1c(-c2ccc(OC)cc2)noc1=O	0.8	18	1	0	0.9
CC1CCN(c2c([N+](=O)[O-])c(=O)oc3ccccc23)CC1	1	3	1	14	0.9
COC(=O)C1=C(C)N(CCCC(=O)O)C(=O)NC1c1cc2c(cc1[N+](=O)[O-])OCO2 (centres undefined)	0.6	38	0.9	17	0.8
CC(=O)NC1C(OCc2ccccc2)OC2COC(c3ccccc3)OC2C1OCC(=O)O (centres undefined)	1.2	-22	1.1	10	1.2
c1ccc2c(c1)CCCN2Cc1nnnn1CC1CCCO1 (centres undefined)	0.9	13	1.5	8	2.1*
Cc1ccccc1C(=O)c1cccn1CC(=O)NC(C)c1ccc2c(c1)OCCO2 (centres undefined)	1	-4	1	4	1
Cn1ncc(Cl)c1C(=O)N1CCN(c2ncccn2)CC1	1	4	1.1	2	1
CC(=O)NC(c1ccccc1)c1cc([N+](=O)[O-])c2cccnc2c1O (centres undefined)	0.4	56*	0.7	61*	0.4
COc1ccc(-c2nc(=S)c3ccc4ccccc4c3[nH]2)cc1	0.9	9	1.7	0	2.3*
O=C(O)CCCN1C(=O)/C(=C\c2ccco2)SC1=S	0.4	59*	0.7	14	0.4
Cc1ccc(C)c(NC(=O)C(c2ccccc2)N2CCOCC2)c1 (centres undefined)	1	0	1	8	1
CSc1nc(-c2ccc(C)cc2)[nH]c1S(=O)(=O)c1ccccc1	0.8	19	1.1	2	1.1
Cn1nnc2c(sc3nc(N4CCOCC4)c4c(c32)CCCC4)c1=O	0.8	18	0.9	-42	0.9
O=C1NC2(CCC3(CC2)OCCO3)NN1c1ccc(Cl)cc1	1	0	1.8	3	2.7*
SMILES	Diaph act CS	Diaph inh CS	PMI activator	G6PDH CS	PMI act satM6P
CCOC(=O)c1c(NC(=O)CSc2nnc3c(Cl)cc(Cl)cn23)sc2c1CCC2	0.3	69*	0.7	-20	0.7
CCOC(=O)c1c(C)oc2c1c1c(c3ccccc32)OCN(Cc2cccnc2)C1	0.5	53*	0.3	13	0.3
COc1ccc(N2CSC3=C(C#N)C(c4cc(OC)ccc4OC)CC(=O)N3C2)c(OC)c1 (centres undefined)	0.4	57*	0.5	50*	0.4
C#CCOCCOCCOCCNc1nc(N2CCN(C(=O)C(Cc3cc4ccccc4[nH]3)n3cc(C(N)Cc4ccc(O)cc4)nn3)CC2)nc(N2CCN(C(=O)C(Cc3cc4ccccc4[nH]3)n3cc(C(N)Cc4ccc(O)cc4)nn3)CC2)n1 (centres undefined)	2*	-103	1.2	7	1.3
CCC1=NN2C(=N)/C(=C\c3cccn3-c3cccc(Cl)c3)C(=O)N=C2S1	0.4	59*	0.9	0	1
O=C(/C=C1\NC2(CCCC2)Cc2ccccc21)C(=O)N/N=C/c1ccc(O)c(O)c1	0.3	74*	0.6	0	0.8
Cc1nc2c(C(=O)NCCC(C)C)c[nH]n2c(=O)c1Cl	0.7	28	1	0	1
O=c1oc(Nc2cccc(Cl)c2)nc2ccccc12	0.9	7	1	11	1
CC(C)c1nc2oc3c(NCC4CCCO4)ncnc3c2c2c1COC(C)(C)C2 (centres undefined)	0.1	90*	0.9	1	1
O=C1CC(/C=C/c2ccncc2)=Nc2ccccc2N1	0.9	10	1.7	3	2.1*
Cc1ccc2cc(CCNC(=O)c3ccc(S(=O)(=O)N4CCCCC4)cc3)c(=O)[nH]c2c1	0.3	72*	0.8	5	0.8
N#Cc1c(N)n[nH]c1-c1cc2c([nH]1)CCCC2	0.8	24	0.9	3	0.8
Nc1nc(-c2ccc3c(c2)CCC(=O)N3)cs1	0.9	6	1	-6	0.9
CNc1ccc(Br)cc(C(=O)/C=C/c2ccc3c(c2)OCO3)c1=O	0.4	57*	0.8	39	1
Cc1cc2cc(C(c3nnnn3Cc3ccccc3)N3CCc4ccccc43)c(=O)[nH]c2cc1C (centres undefined)	0.6	42	0.6	20	0.8
CCOC(=O)c1c(NC(=O)C2C3CCC(O3)C2C(=O)O)sc2c1CCC(CC)C2 (centres undefined)	0.5	55*	1	8	1
C(=N\Nc1ccccc1)/c1ccc(N2CCOCC2)cc1	0.9	12	1.3	6	2.2*
O=C(CCN1C(=O)C2C3C=CC(C4CC34)C2C1=O)Oc1ccc(Br)cc1 (centres undefined)	0.9	11	1	2	0.9
COc1cccc(C(=O)Oc2ccc(N3C(=O)CCC3=O)c(C)c2)c1	0.9	12	1	-7	0.9
CC(C)N=C(NS(=O)(=O)NC(=O)c1ccccc1)c1ccccc1	1	-2	1.2	4	1.1
COc1ccc(-c2nc(-c3cccc([N+](=O)[O-])c3O)cc(=O)o2)cc1OC	1	-3	1	-37	1
COc1ccc2nc(-c3ccco3)c(-c3ccco3)nc2c1	0.2	78*	1.1	25	1.4
[O-]C1=N/[N+](=C/c2ccccc2Cl)CC1	0.9	14	1.5	0	2*
CCNC(=O)C(=O)N/N=C/c1cc([N+](=O)[O-])ccc1O	0.5	53*	0.7	28	1
